Source: ChEMBL document CHEMBL5724801, “EUbOPEN Chemogenomics Library - Multiplex” (2024)
Several values for one entry are separate records, joined by “and”; a condition that tells them apart may be missing. Identical values can stand only once.

Tested on: U2OS
Test: Multiplex assay against U2OS
Assay type: toxicity, cell-based
Conditions: human
In short: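 Four dyes were applied at seeding to live cells: Hoechst33342, BioTracker Green Microtubule Cytoskeleton Dye, MitoTracker Red and Annexin V Alexa Fluor 680. Imaging after compound addition used a CQ1 microscope at 37°C and 5% CO2. CellPathfinder machine-learning gating then sorted cells into Hoechst high-intensity objects or normal cells, normal cells into healthy, pyknosed or fragmented nuclei, and pyknosed cells into mitotic or apoptotic, with tubulin, mitochondrial-mass and membrane-permeability phenotypes given as per cents of healthy-nucleus cells.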

[1] = 12 h, 1 µM, compound concentration 1 uM
[2] = 12 h, 10 µM, compound concentration 10 uM
[3] = 24 h, 1 µM, compound concentration 1 uM
[4] = 24 h, 10 µM, compound concentration 10 uM
[5] = 48 h, 1 µM, compound concentration 1 uM
[6] = 48 h, 10 µM, compound concentration 10 uM

Compound: Cc1ccc(OCC(O)C(C)NC(C)C)c2c1CCC2.Cl (stereo not given)
- Population Apoptotic (%) [1]: 63% and 90%
- Population Fragmented Nuclei (%) [1]: 19% and 11%
- Population Healthy Nuclei (%) [1]: 66% and 79%
- Population Hoechst High Intensity Objects (%) [1]: 2% and 1%
- Population Membrane Permeable-Phenotype (%) [1]: 8% and 7%
- Population Mitochondria Different-Phenotype (%) [1]: 3% and 2%
- Population Normal (%) [1]: 97% and 98%
- Population Pyknosed Nuclei (%) [1]: 13% and 8%
- Population Tubulin-Different-Phenotype (%) [1]: 4% and 2%
- Total Cell Count [1]: 222 and 129
- Population Apoptotic (%) [2]: 61% and 80%
- Population Fragmented Nuclei (%) [2]: 30% and 11%
- Population Healthy Nuclei (%) [2]: 52% and 81%
- Population Hoechst High Intensity Objects (%) [2]: 5% and 0%
- Population Membrane Permeable-Phenotype (%) [2]: 14% and 9%
- Population Mitochondria Different-Phenotype (%) [2]: 17% and 22%
- Population Mitotic Cells (%) [2]: 38% and 20%
- Population Normal (%) [2]: 94% and 99%
- Population Pyknosed Nuclei (%) [2]: 16% and 7%
- Population Tubulin-Different-Phenotype (%) [2]: 8% and 9%
- Total Cell Count [2]: 215 and 137
- Population Apoptotic (%) [3]: 88% and 93%
- Population Fragmented Nuclei (%) [3]: 14% and 15%
- Population Healthy Nuclei (%) [3]: 75% and 73%
- Population Hoechst High Intensity Objects (%) [3]: 0% and 1%
- Population Membrane Permeable-Phenotype (%) [3]: 5% and 3%
- Population Mitochondria Different-Phenotype (%) [3]: 3% and 5%
- Population Mitotic Cells (%) [3]: 11% and 6%
- Population Normal (%) [3]: 100% and 98%
- Population Pyknosed Nuclei (%) [3]: 10%
- Population Tubulin-Different-Phenotype (%) [3]: 4% and 0%
- Total Cell Count [3]: 255 and 155
- Population Apoptotic (%) [4]: 82% and 92%
- Population Fragmented Nuclei (%) [4]: 26% and 14%
- Population Healthy Nuclei (%) [4]: 56% and 77%
- Population Hoechst High Intensity Objects (%) [4]: 3% and 2%
- Population Membrane Permeable-Phenotype (%) [4]: 10% and 12%
- Population Mitochondria Different-Phenotype (%) [4]: 17% and 11%
- Population Mitotic Cells (%) [4]: 17% and 7%
- Population Normal (%) [4]: 96% and 97%
- Population Pyknosed Nuclei (%) [4]: 17% and 8%
- Population Tubulin-Different-Phenotype (%) [4]: 4% and 6%
- Total Cell Count [4]: 230 and 172
- Population Apoptotic (%) [5]: 88% and 80%
- Population Fragmented Nuclei (%) [5]: 14% and 20%
- Population Healthy Nuclei (%) [5]: 73% and 69%
- Population Hoechst High Intensity Objects (%) [5]: 0% and 2%
- Population Membrane Permeable-Phenotype (%) [5]: 6% and 5%
- Population Mitochondria Different-Phenotype (%) [5]: 4% and 3%
- Population Mitotic Cells (%) [5]: 11% and 20%
- Population Normal (%) [5]: 99% and 97%
- Population Pyknosed Nuclei (%) [5]: 12% and 10%
- Population Tubulin-Different-Phenotype (%) [5]: 3% and 2%
- Total Cell Count [5]: 377 and 202
- Population Apoptotic (%) [6]: 82% and 77%
- Population Fragmented Nuclei (%) [6]: 23% and 15%
- Population Healthy Nuclei (%) [6]: 63% and 73%
- Population Hoechst High Intensity Objects (%) [6]: 4% and 0%
- Population Membrane Permeable-Phenotype (%) [6]: 12% and 7%
- Population Mitochondria Different-Phenotype (%) [6]: 12% and 4%
- Population Mitotic Cells (%) [6]: 17% and 22%
- Population Normal (%) [6]: 95% and 99%
- Population Pyknosed Nuclei (%) [6]: 13% and 11%
- Population Tubulin-Different-Phenotype (%) [6]: 6% and 3%
- Total Cell Count [6]: 306 and 246

Compound: CC1(COc2ccc3c(c2)ncn3-c2ccc3cccc(N4CCC(N)CC4)c3n2)COC1 [CRENOLANIB]
- Population Apoptotic (%) [1]: 58% and 25%
- Population Fragmented Nuclei (%) [1]: 36% and 28%
- Population Healthy Nuclei (%) [1]: 50% and 60%
- Population Hoechst High Intensity Objects (%) [1]: 9% and 13%
- Population Membrane Permeable-Phenotype (%) [1]: 87% and 82%
- Population Mitochondria Different-Phenotype (%) [1]: 51% and 73%
- Population Mitotic Cells (%) [1]: 41% and 75%
- Population Normal (%) [1]: 90% and 86%
- Population Pyknosed Nuclei (%) [1]: 13% and 10%
- Population Tubulin-Different-Phenotype (%) [1]: 92% and 88%
- Total Cell Count [1]: 143 and 86
- Population Apoptotic (%) [2]: 81% and 92%
- Population Fragmented Nuclei (%) [2]: 43% and 37%
- Population Healthy Nuclei (%) [2]: 11% and 21%
- Population Hoechst High Intensity Objects (%) [2]: 21% and 24%
- Population Membrane Permeable-Phenotype (%) [2]: 76% and 47%
- Population Mitochondria Different-Phenotype (%) [2]: 80% and 76%
- Population Mitotic Cells (%) [2]: 18% and 7%
- Population Normal (%) [2]: 78% and 75%
- Population Pyknosed Nuclei (%) [2]: 44% and 41%
- Population Tubulin-Different-Phenotype (%) [2]: 88% and 85%
- Total Cell Count [2]: 274
- Population Apoptotic (%) [3]: 71% and 54%
- Population Fragmented Nuclei (%) [3]: 39% and 25%
- Population Healthy Nuclei (%) [3]: 45% and 62%
- Population Hoechst High Intensity Objects (%) [3]: 9% and 10%
- Population Membrane Permeable-Phenotype (%) [3]: 71% and 67%
- Population Mitochondria Different-Phenotype (%) [3]: 62% and 67%
- Population Mitotic Cells (%) [3]: 28% and 45%
- Population Normal (%) [3]: 90% and 89%
- Population Pyknosed Nuclei (%) [3]: 14% and 12%
- Population Tubulin-Different-Phenotype (%) [3]: 87% and 72%
- Total Cell Count [3]: 156 and 98
- Population Apoptotic (%) [4]: 93% and 100%
- Population Fragmented Nuclei (%) [4]: 46% and 53%
- Population Healthy Nuclei (%) [4]: 8% and 11%
- Population Hoechst High Intensity Objects (%) [4]: 37% and 36%
- Population Membrane Permeable-Phenotype (%) [4]: 42% and 44%
- Population Mitochondria Different-Phenotype (%) [4]: 50% and 77%
- Population Mitotic Cells (%) [4]: 6% and 0%
- Population Normal (%) [4]: 62% and 63%
- Population Pyknosed Nuclei (%) [4]: 45% and 34%
- Population Tubulin-Different-Phenotype (%) [4]: 50% and 77%
- Total Cell Count [4]: 254
- Population Apoptotic (%) [5]: 88% and 62%
- Population Fragmented Nuclei (%) [5]: 41% and 37%
- Population Healthy Nuclei (%) [5]: 43% and 48%
- Population Hoechst High Intensity Objects (%) [5]: 8% and 4%
- Population Membrane Permeable-Phenotype (%) [5]: 35% and 53%
- Population Mitochondria Different-Phenotype (%) [5]: 40% and 37%
- Population Normal (%) [5]: 91% and 95%
- Population Pyknosed Nuclei (%) [5]: 14% and 13%
- Population Tubulin-Different-Phenotype (%) [5]: 44% and 51%
- Total Cell Count [5]: 186
- Population Apoptotic (%) [6]: 100%
- Population Fragmented Nuclei (%) [6]: 51% and 57%
- Population Healthy Nuclei (%) [6]: 11% and 13%
- Population Hoechst High Intensity Objects (%) [6]: 42% and 29%
- Population Membrane Permeable-Phenotype (%) [6]: 43% and 50%
- Population Mitochondria Different-Phenotype (%) [6]: 37% and 35%
- Population Mitotic Cells (%) [6]: 0%
- Population Normal (%) [6]: 58% and 70%
- Population Pyknosed Nuclei (%) [6]: 37% and 28%
- Population Tubulin-Different-Phenotype (%) [6]: 56% and 28%
- Total Cell Count [6]: 250 and 144
